Screening results deposited in PubChem BioAssay by several laboratories.
Rows were chosen to be rich in hits. Some 4.7% of all compounds tested hit in one or more screens of this group.
MrgX1 antagonist: human MrgX1 receptor antagonism, primary screen. 310,000 tested, 1.3% active. MRGX1-HEK293 calcium flux, Fluo-4, BAM8-22 antagonism; active compounds read low. B-score at 10 µM. Q96LB2;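 active = calcium-response B-score plate-corrected more than 3 library SD below zero, starting fluorescence within 5 deviations, no agonist response on first addition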;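 also: peak minus trough fluorescence over baseline after final BAM8-22 challenge near maximal dose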
RGS4 block: inhibitors of human RGS4 | P49798 | HEK293 M3R/RGS4 inducible, Fluo-4 calcium flux; active compounds read high; triggered by carbachol at its EC20 | B-score at 10 µM | 310,000 tested, 0.45% active | AID 463165;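 active = B-score, a plate-corrected calcium signal, over three deviations above library mean, with baseline fluorescence within five deviations of library mean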;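 also: RGS4 expression induced by doxycycline in cells with stable M3 receptor; B-score is computed from the integrated fluorescence ratio over baseline after carbachol; higher B-score means a larger calcium signal and so more RGS4 inhibition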
RGS4 pot: RGS4 potentiation or activation; HEK293 M3R/inducible RGS4, carbachol calcium flux Fluo4; active compounds read low; AID 463111; B-score at 10 µM; 310,000 tested, 0.92% active;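 active = B-score of the integrated calcium signal more than 4 SD below the library mean, with starting fluorescence not abnormally high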;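 also: negative B-score means reduced calcium response which marks RGS4 activation or potentiation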
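test system = M3R-expressing HEK293 line, RGS4 induced by doxycycline | probe or stimulus = carbachol at ECmax as muscarinic agonist stimulus | timing = dye loading 30 min 37 °C, buffer rest 30 min RT | signal = calcium dye Fluo4 fluorescence | evaluation = B score from integrated fluorescence ratio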
Cl transport mod: modulates chloride dependent transport by human KCC2. KCC2 cells, thallium flux FluoZin-2 fluorescence. B-score of Tl+ flux slope (higher = more flux/activation; lower = inhibition) at 10 µM. 190,000 tested, 2.2% active. AID 1456. Q9H2X9;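 active = thallium flux slope and its plate-corrected score both differing from the plate sample mean at a set confidence after two filtering rounds, in either direction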;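 also: slope of fluorescence scaled to starting intensity during 10 to 20 s after thallium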
MrgX1 agonist: human MrgX1 receptor agonism, primary screen | MrgX1-HEK293 cells, Fluo-4 calcium fluorescence, agonist mode; active compounds read high | AID 588627 | Q96LB2 | B-score at 10 µM | 310,000 tested, 0.44% active;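 active = calcium response B-score plate-corrected fluorescence ratio at least 3 library SD, with starting fluorescence B-score inside 5 SD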
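Material – MrgX1-expressing HEK293 cells · Input – 15,000 cells seeded per well · Dosing – compound as first of three additions · Times – overnight seeding, then 1 h dark dye loading · Measured by – kinetic Fluo-4 NW fluorescence of intracellular calcium · Read-out – B-scored fluorescence response ratio · Benchmarks – positive and negative control wells on each plate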
MrgX1 allo act: allosterically activates human MrgX1 receptor signaling. Q96LB2. MrgX1-HEK293, Fluo-4 calcium flux, FDSS; active compounds read high. B-score at 10 µM. 310,000 tested, 0.63% active;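 active = plate-corrected calcium response at least 3 library SD above typical, normal starting fluorescence, not activating the receptor alone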;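 also: compound read alongside a low EC10 to EC30 dose of BAM8-22 agonist; peak minus trough fluorescence over baseline measured at the second addition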
MrgX1 allo conf: human MrgX1 positive allosteric modulation, re-confirmation. shares compounds with MrgX1 allo act. activation (ratio percentage), % at 10 µM. 1,200 tested, 13% active. MrgX1-HEK293, Fluo-4 calcium fluorescence, FDSS;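 active = ratio at least 3 SD above the weak peptide control, stable starting fluorescence, no direct agonism earlier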;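 also: compound followed by low BAM8-22 agonist challenge near EC20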
HEK293 Ca flux: activity in parental HEK293 cells lacking MrgX1; AID 624111; 4,000 tested, 2% active; Fluo-4 calcium fluorescence, FDSS; fluorescence ratio F(max-min)/F0 at 10 µM; shares compounds with MrgX1 antagonist;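 active = duplicate-averaged calcium fluorescence ratio at least three times the standard deviation of buffer wells, a nonspecific response in parental cells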
HEK293 Ca counter: activity in parental HEK293 cells without MrgX1; AID 624114; fluorescence ratio F(max-min)/F0 at 10 µM; 4,000 tested, 0.4% active; parental HEK293 calcium flux, Fluo-4 fluorescence ratio; active compounds read high; shares compounds with MrgX1 antagonist;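 active = calcium fluorescence ratio, averaged over duplicates, at least 3 SD of the buffer-well ratio, meaning a nonspecific response in receptor-free cells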;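 also: untransfected parental HEK293 lacking MrgX1 used as counterscreen for MrgX1 allosteric activators; fluorescence change taken during the second addition on a kinetic imager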
HEK293 Ca cntr2: activity in parental HEK293 cells lacking MrgX1 receptor. shares compounds with MrgX1 antagonist. Fluo-4 calcium fluorescence (FDSS); active compounds read high. fluorescence ratio F(max-min)/F0 at 10 µM. 4,000 tested, 8.7% active. AID 624115;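 active = calcium fluorescence ratio at least three times the spread of buffer wells, meaning a non-specific response in parental cells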
* marks the source's active call; other numbers are inactive results; i = inactive; . = not tested or not shown.

SMILES	MrgX1 antagonist	RGS4 block	RGS4 pot	Cl transport mod	MrgX1 agonist	MrgX1 allo act	MrgX1 allo conf	HEK293 Ca flux	HEK293 Ca counter	HEK293 Ca cntr2
CCOc1ccc(S(=O)(=O)N2CCC(C(=O)NCCc3ccccc3)CC2)cc1	i	i	i	.	i	i	.	.	.	.
O=S(=O)(Nc1ccc(N2CCOCC2)cc1)c1ccc2ccccc2c1	i	i	i	0.58	i	i	.	.	.	.
CC(=O)N[C@@H](Cc1c[nH]c2ccccc12)C(=O)NCc1ccccc1	i	i	i	.	i	i	.	.	.	.
COc1ccc(CCNC(=O)C(=O)NCC2OCCN2S(=O)(=O)c2cc(F)ccc2F)cc1 (centres undefined)	i	i	i	.	i	i	.	.	.	.
COc1cccc(C(=O)N=c2sc3c(C)ccc(OC)c3n2C)c1	i	i	i	.	i	i	.	.	.	.
CC(C)c1cccc(C(C)C)c1NC(=O)CN1CCCC1	i	i	i	.	i	i	.	.	.	.
COc1ccc(N=C2SCC(=O)N2Cc2ccccc2)cc1	i	i	i	-0.58	i	11*	i	i	i	i
Cn1c(SCC(=O)N2CCCC2=O)nnc1-c1ccccc1F	i	i	i	-0.012	i	8.8*	i	i	i	i
CCNc1nc(Sc2ccc(C)cc2)cc(C(F)(F)F)n1	i	i	i	0.59	i	6.8*	15%*	i	i	i
Cc1cccc(NS(=O)(=O)c2ccc(C)c(C(=O)OCC(=O)Nc3cc(C)on3)c2)c1	i	i	i	-0.51	i	i	.	.	.	.
COc1cc(SC)ccc1C(=O)OCC(=O)N1CCCC1	i	i	i	.	i	11*	i	i	i	i
CCCCC(=O)Nc1nn(CC)c2nc3c(C)cccc3cc12	i	i	i	.	i	i	.	.	.	.
CC(C)c1ccc(NC(=S)Nc2ccc3[nH]c(=O)[nH]c3c2)cc1	i	i	i	0.088	i	15*	i	i	i	i
Cc1cc(Cl)ccc1OC(C)C(=O)Nc1ccccc1N1CCOCC1 (centres undefined)	i	i	i	-0.74	i	15*	i	i	i	i
Brc1ccc2c(c1)CNc1c(ncnc1N1CCOCC1)O2	i	i	i	-1.5	i	11*	18%*	i	i	i
CC1CCN(C(=O)COc2ccc3ccccc3c2Br)CC1	i	i	i	.	i	6.5*	i	i	i	i
Cc1nc(N2CCN(Cc3ccc4c(c3)OCO4)CC2)nc2c1C(=O)CC(c1ccco1)C2 (centres undefined)	i	i	i	-0.01	i	i	.	.	.	.
COC(=O)C(C(=O)OC)C(C[N+](=O)[O-])c1ccc(OC)c(OC)c1 (centres undefined)	i	i	i	-0.4	i	i	.	.	.	.
O=C(/C=C/NCc1cccnc1)c1ccc(Br)cc1	i	i	i	.	i	i	.	.	.	.
O=C(C(NS(=O)(=O)c1cccs1)c1ccccc1)N1CCN(c2ccccc2)CC1 (centres undefined)	i	i	i	-2.2	i	21*	i	i	i	i
O=c1[nH]c(Nc2ccccc2)cc2ccccc12	i	i	i	.	i	19*	34%*	i	i	i
CSc1nnc(-c2ccccc2N=Cc2c(C)[nH]n(-c3ccc4ccccc4c3)c2=O)c(=O)[nH]1	i	i	i	0.97	i	12*	i	i	i	i
